In brackets after ≈: the same amount, converted by molar mass.

Holding throughout (format): functional
In assay [1] the test system is Pichia kudriavzevii. Description: Antifungal activity against Candida krusei ATCC 14243 by M27-A3 guideline based method. A digest of the protocol: (§1)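 Broth microdilution per CLSI (M38-A for filamentous fungi, M27-A3 for yeasts), in MOPS-buffered RPMI-1640 medium. Itraconazole served as the reference antifungal. The MIC was read as the endpoint and expressed in µg/mL.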

For assay [2], the system named is Nakaseomyces glabratus. Nature of the assay: Antifungal activity against Candida glabrata ATCC 34138 by M27-A3 guideline based method. A digest of the protocol:
as §1

For assay [3], the system named is Cutaneotrichosporon cutaneum. Description: Antifungal activity against Trichosporon cutaneum ATCC 28592 by M38-A guideline based method. In outline: as §1
Assay [4] concerns Aspergillus fumigatus. Nature of the assay: Antifungal activity against Aspergillus fumigatus ATCC 16907 by M38-A guideline based method. A digest of the protocol:
as §1

Assay [5] has as its system Candida tropicalis. Nature of the assay: Antifungal activity against Candida tropicalis ATCC 13803 by M27-A3 guideline based method. A digest of the protocol:
as §1

The test system of assay [6] is Candida albicans. Description: Antifungal activity against Candida albicans ATCC 10231 by M27-A3 guideline based method. A digest of the protocol:
as §1

The subject of assay [7] is Cyberlindnera jadinii. Nature of the assay: Antifungal activity against Candida utilis ATCC 9226 by M27-A3 guideline based method. The note with it: Williopsis jadinii. A digest of the protocol: as §1
In assay [8] the test system is Candida parapsilosis. Nature of the assay: Antifungal activity against Candida parapsilosis ATCC 22019 by M27-A3 guideline based method. The note with it: Lodderomyces parapsilosis. In outline:
as §1

Assay [9] concerns Mucor hiemalis. Description: Antifungal activity against Mucor hiemalis ATCC 8690 by M38-A guideline based method. In outline: as §1
For assay [10], the system named is Rhizopus arrhizus. Nature of the assay: Antifungal activity against Rhizopus oryzae ATCC 10329by M38-A guideline based method. In outline: as §1

In the case of `O=C(c1ccccc1)c1nnn(CCn2c(-c3ccccc3)c(-c3ccccc3)oc2=O)c1-c1ccccc1`, the MIC came to 8 µg/mL (≈ 15.6 µM) in assay [1]; 2 µg/mL (≈ 3.9 µM) in assay [2]; 8 µg/mL (≈ 15.6 µM) in assay [3]; 16 µg/mL (≈ 31.2 µM) in [4]; 8 µg/mL (≈ 15.6 µM) in [5]; 8 µg/mL (≈ 15.6 µM) in [6]. The MIC in assay [7] is 8 µg/mL (≈ 15.6 µM); in assay [8] it was 8 µg/mL (≈ 15.6 µM); in [9], 16 µg/mL (≈ 31.2 µM); in [10], 16 µg/mL (≈ 31.2 µM).
Regarding `Cc1ccc(S(=O)(=O)c2nnn(CCn3c(-c4ccccc4)c(-c4ccccc4)oc3=O)c2-c2ccc(Cl)cc2)cc1`, the MIC was 8 µg/mL (≈ 13.4 µM) in assay [1]; 4 µg/mL (≈ 6.7 µM) in assay [2]; 8 µg/mL (≈ 13.4 µM) in assay [3]; 4 µg/mL (≈ 6.7 µM) in assay [4]; 8 µg/mL (≈ 13.4 µM) in assay [5]; 8 µg/mL (≈ 13.4 µM) in [6]. For the same compound, the MIC stood at 8 µg/mL (≈ 13.4 µM) in assay [7], 8 µg/mL (≈ 13.4 µM) in assay [8], 16 µg/mL (≈ 26.8 µM) in [9] and 16 µg/mL (≈ 26.8 µM) in assay [10].
As to `Cc1ccc(S(=O)(=O)c2nnn(CCn3c(-c4ccccc4)c(-c4ccccc4)oc3=O)c2-c2ccc([N+](=O)[O-])cc2)cc1`, the MIC was found to be 0.25 µg/mL (≈ 0.411 µM) in assay [1]; 4 µg/mL (≈ 6.58 µM) in assay [2]; 8 µg/mL (≈ 13.2 µM) in [3]; 2 µg/mL (≈ 3.29 µM) in assay [4]; 8 µg/mL (≈ 13.2 µM) in assay [5]; 4 µg/mL (≈ 6.58 µM) in assay [6]. Besides, the MIC in assay [7] came to 4 µg/mL (≈ 6.58 µM); in [8] it was 8 µg/mL (≈ 13.2 µM); in assay [9], 16 µg/mL (≈ 26.3 µM); in [10], 16 µg/mL (≈ 26.3 µM).
In the case of `Cc1ccc(S(=O)(=O)c2nnn(CCn3c(-c4ccccc4)c(-c4ccccc4)oc3=O)c2-c2ccccc2)cc1`, the MIC in assay [1] is 0.5 µg/mL (≈ 0.889 µM); in [2], 1 µg/mL (≈ 1.78 µM); in [3], 8 µg/mL (≈ 14.2 µM); in assay [4], 2 µg/mL (≈ 3.55 µM); in [5] it was 8 µg/mL (≈ 14.2 µM); in assay [6], 8 µg/mL (≈ 14.2 µM). The MIC came to 8 µg/mL (≈ 14.2 µM) in assay [7], 8 µg/mL (≈ 14.2 µM) in [8], 4 µg/mL (≈ 7.11 µM) in assay [9] and 16 µg/mL (≈ 28.4 µM) in assay [10].
With `CC(=O)c1nnn(CCn2c(-c3ccccc3)c(-c3ccccc3)oc2=O)c1C`, the MIC in [1] amounted to 8 µg/mL (≈ 20.6 µM); in assay [2] it was 2 µg/mL (≈ 5.15 µM); in assay [3], 8 µg/mL (≈ 20.6 µM); in assay [4], 16 µg/mL (≈ 41.2 µM); in assay [5], 8 µg/mL (≈ 20.6 µM); in assay [6], 8 µg/mL (≈ 20.6 µM). Further, the MIC turned out to be 8 µg/mL (≈ 20.6 µM) in [7], 4 µg/mL (≈ 10.3 µM) in assay [8], 16 µg/mL (≈ 41.2 µM) in [9] and 8 µg/mL (≈ 20.6 µM) in assay [10].
As for `N#Cc1nnn(CCn2c(-c3ccccc3)c(-c3ccccc3)oc2=O)c1-c1ccccc1`, the MIC in assay [1] was determined as 0.5 µg/mL (≈ 1.15 µM); in assay [2], 0.12 µg/mL (≈ 0.277 µM); in assay [3], 8 µg/mL (≈ 18.5 µM); in [4], 16 µg/mL (≈ 36.9 µM); in assay [5], 8 µg/mL (≈ 18.5 µM); in assay [6], 8 µg/mL (≈ 18.5 µM). Further, the MIC in assay [7] worked out at 8 µg/mL (≈ 18.5 µM); in [8], 8 µg/mL (≈ 18.5 µM); in [9] it was 2 µg/mL (≈ 4.61 µM); in assay [10], 16 µg/mL (≈ 36.9 µM).
`Cc1ccc(S(=O)(=O)c2nnn(CCn3c(-c4ccccc4)c(-c4ccccc4)oc3=O)c2-c2ccc(Cl)s2)cc1`: the MIC in [1] was 2 µg/mL (≈ 3.32 µM); in assay [2], 2 µg/mL (≈ 3.32 µM); in assay [3], 8 µg/mL (≈ 13.3 µM); in [4], 16 µg/mL (≈ 26.5 µM); in assay [5], 8 µg/mL (≈ 13.3 µM); in assay [6], 8 µg/mL (≈ 13.3 µM). The MIC in assay [7] amounted to 8 µg/mL (≈ 13.3 µM); in assay [8], 4 µg/mL (≈ 6.63 µM); in assay [9], 16 µg/mL (≈ 26.5 µM); in assay [10] it was 16 µg/mL (≈ 26.5 µM).
With `Cc1ccc(S(=O)(=O)c2nnn(CCn3c(-c4ccccc4)c(-c4ccccc4)oc3=O)c2-c2cccs2)cc1`, the MIC in assay [1] is 8 µg/mL (≈ 14.1 µM); in [2] it was 1 µg/mL (≈ 1.76 µM); in [3] it was 8 µg/mL (≈ 14.1 µM); in assay [4], 8 µg/mL (≈ 14.1 µM); in assay [5] it was 8 µg/mL (≈ 14.1 µM); in assay [6], 8 µg/mL (≈ 14.1 µM). The MIC in assay [7] was determined as 8 µg/mL (≈ 14.1 µM); in assay [8] it was 8 µg/mL (≈ 14.1 µM); in [9] it was 16 µg/mL (≈ 28.1 µM); in [10], 16 µg/mL (≈ 28.1 µM).
As to `Cc1ccc(-c2c(S(=O)(=O)c3ccc(C)cc3)nnn2CCn2c(-c3ccccc3)c(-c3ccccc3)oc2=O)cc1`, the MIC was found to be 8 µg/mL (≈ 13.9 µM) in [1]; 2 µg/mL (≈ 3.47 µM) in [2]; 8 µg/mL (≈ 13.9 µM) in assay [3]; 8 µg/mL (≈ 13.9 µM) in assay [4]; 8 µg/mL (≈ 13.9 µM) in assay [5]; 1 µg/mL (≈ 1.73 µM) in assay [6]. Further, the MIC in assay [7] was 4 µg/mL (≈ 6.94 µM); in [8] it was 0.25 µg/mL (≈ 0.434 µM); in [9], 16 µg/mL (≈ 27.7 µM); in assay [10] it was 16 µg/mL (≈ 27.7 µM).
Take `Cc1ccc(S(=O)(=O)c2nnn(CCn3c(-c4ccccc4)c(-c4ccccc4)oc3=O)c2-c2cccc([N+](=O)[O-])c2)cc1`: the MIC in assay [1] was 8 µg/mL (≈ 13.2 µM); in [2] it was 0.12 µg/mL (≈ 0.197 µM); in assay [3] it was 2 µg/mL (≈ 3.29 µM); in [4], 16 µg/mL (≈ 26.3 µM); in assay [5] it was 8 µg/mL (≈ 13.2 µM); in assay [6], 8 µg/mL (≈ 13.2 µM). Moreover, the MIC in assay [7] was determined as 8 µg/mL (≈ 13.2 µM); in assay [8], 0.5 µg/mL (≈ 0.823 µM); in [9], 16 µg/mL (≈ 26.3 µM); in assay [10], 16 µg/mL (≈ 26.3 µM).
On to `CCC(C)n1ncn(-c2ccc(N3CCN(c4ccc(OCC5COC(Cn6cncn6)(c6ccc(Cl)cc6Cl)O5)cc4)CC3)cc2)c1=O` (stereo not given) [ITRACONAZOLE], for which the MIC amounted to 0.25 µg/mL (≈ 0.354 µM) in assay [1]; 1 µg/mL (≈ 1.42 µM) in assay [2]; 8 µg/mL (≈ 11.3 µM) in [3]; 1 µg/mL (≈ 1.42 µM) in [4]; 0.06 µg/mL (≈ 0.085 µM) in assay [5]; 0.03 µg/mL (≈ 0.0425 µM) in assay [6]. In addition, the MIC stood at 0.25 µg/mL (≈ 0.354 µM) in assay [7], 0.06 µg/mL (≈ 0.085 µM) in assay [8], 4 µg/mL (≈ 5.67 µM) in assay [9] and 1 µg/mL (≈ 1.42 µM) in assay [10].

In general, MIC refers to the lowest concentration found to suppress growth. A higher MIC goes with a need for much substance.

The record behind these values is ChEMBL document CHEMBL4257460, “Synthesis and antifungal activity of novel oxazolidin-2-one-linked 1,2,3-triazole derivatives” (2017).
